The record followed here is article PMC6682041 (ACS Omega, 2019).

Each structure is given as a SMILES string.

A word on the IC50: it is the concentration needed to halve the response being measured. One may read the Ki as the equilibrium dissociation constant of an inhibitor or competing ligand from its target. The term inhibition denotes how much of the control response was suppressed.

Test [1] concerns the target T1, electric eel AChE (Electrophorus electricus, UniProt O42275). The experiment in a line: Cholinesterase enzyme inhibition assay. It is filed as biochemical. In a few lines: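 Electric eel AChE, added as a 0.36 U/mL solution, was preincubated 15 min at room temperature in sodium phosphate buffer (pH 8.0) with test compound dissolved in 10% DMSO. DTNB and […] substrate were then added, with a further 10 min at room temperature. Absorbance was read at 412 nm, in triplicate. % inhibition = (1 − T/C) × 100; IC50 from the log dose–inhibition curve.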

The target of test [2] is T2, horse serum BChE (Equus caballus, UniProt P81908). The experiment in a line: Cholinesterase enzyme inhibition assay. It is filed as biochemical.
For test [3], the target named is T3, human recombinant β-secretase (BACE1) (Homo sapiens, UniProt P56817). The test is described as follows: BACE1 enzyme inhibition assay. It is filed as biochemical.
For test [4], the target named is human recombinant GSK-3β (Homo sapiens, UniProt P49841). The test is described as follows: biochemical.
Test [5] addresses T1, electric eel AChE. The test is described as follows: Enzyme kinetics of AChE inhibition. It is filed as biochemical. The note with it: for AChE inhibition type: determined by the Lineweaver–Burk plot. In a few lines:
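Electric eel AChE (0.36 U/mL solution) was preincubated 15 min at RT with the test compound (0.5–10 µM, from 10% DMSO) in sodium phosphate buffer pH 8.0. DTNB and acetylthiocholine (0.1, 0.3, 0.6 […]) were then added, with 10 min at RT and A412 read. Run in triplicate. Inhibition type came from Lineweaver–Burk plots and Ki from Dixon plots.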

The target in test [6] is T2, horse serum BChE. The test is described as follows: Enzyme kinetics of BChE inhibition. Conditions: for BChE inhibition type: determined by the Lineweaver–Burk plot. It is filed as biochemical. In a few lines:
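Horse serum BChE (0.36 U/mL solution) was preincubated 15 min at RT with the test compound (1.25–10 µM, from 10% DMSO) in sodium phosphate buffer pH 8.0. Reaction started with DTNB plus butyrylthiocholine (0.1, 0.3, 0.6 […]), then 10 min at RT and A412 read. Run in triplicate. Lineweaver–Burk plots gave the inhibition mode; Dixon plots gave Ki.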

For test [7], the target named is T3, human recombinant β-secretase (BACE1). The experiment in a line: Enzyme kinetics of BACE1 inhibition. It is filed as biochemical. The note with it: for BACE1 inhibition type: determined by the Lineweaver–Burk plot. Put shortly: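 FRET kit using human recombinant β-secretase (1.0 U/mL solution) in assay buffer pH 4.5. The test compound (0.625–5 µM) was mixed with substrate at 250, 375 or 750 nM and incubated 60 min at RT in the dark. Fluorescence was read at ex 545/em 585 nm, and inhibition taken from the 0 to 60 min change versus control. Lineweaver–Burk plots gave the mechanism; Dixon plots gave Ki.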

For test [8], the target named is Aβ25–35 (Homo sapiens, UniProt P05067). The experiment in a line: Self-induced Aβ25–35 aggregation inhibition assay. It is filed as biochemical. Conditions: read-out: inhibition of self-induced Aβ25–35 aggregation. Put shortly: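 Aβ25–35 was lyophilized from HFIP, taken to a 0.4 mM stock in 65% acetonitrile and diluted 2-fold in 69 mM phosphate pH 7.0. Test compound (0.2, 2, 20 µM) or reference inhibitor (10 µM) was added, then 24 h at 4 °C. ThT (25 µM, glycine–NaOH pH 8.5) was added, with 5 min before reading ex 446/em 490 nm. %inhibition = 100 − (Fi/Fc × 100); mean ± SD, n=3.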

T1 sequence (O42275 24-633): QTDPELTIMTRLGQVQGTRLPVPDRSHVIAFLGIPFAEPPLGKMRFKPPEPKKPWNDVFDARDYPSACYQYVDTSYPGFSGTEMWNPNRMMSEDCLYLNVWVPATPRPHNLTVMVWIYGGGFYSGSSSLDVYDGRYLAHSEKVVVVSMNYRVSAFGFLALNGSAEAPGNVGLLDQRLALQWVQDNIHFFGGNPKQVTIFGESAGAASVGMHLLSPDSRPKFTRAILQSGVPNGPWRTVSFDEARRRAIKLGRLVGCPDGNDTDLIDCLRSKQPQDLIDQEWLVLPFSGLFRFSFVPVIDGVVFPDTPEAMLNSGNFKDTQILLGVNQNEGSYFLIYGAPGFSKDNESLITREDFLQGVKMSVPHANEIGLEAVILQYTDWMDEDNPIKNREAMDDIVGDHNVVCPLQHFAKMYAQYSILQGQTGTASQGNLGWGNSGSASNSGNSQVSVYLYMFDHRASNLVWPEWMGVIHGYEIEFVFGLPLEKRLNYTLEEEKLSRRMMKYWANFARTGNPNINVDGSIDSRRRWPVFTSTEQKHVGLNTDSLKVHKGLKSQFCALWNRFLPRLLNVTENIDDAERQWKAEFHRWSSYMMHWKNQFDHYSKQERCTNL
T2 sequence (P81908 whole entry): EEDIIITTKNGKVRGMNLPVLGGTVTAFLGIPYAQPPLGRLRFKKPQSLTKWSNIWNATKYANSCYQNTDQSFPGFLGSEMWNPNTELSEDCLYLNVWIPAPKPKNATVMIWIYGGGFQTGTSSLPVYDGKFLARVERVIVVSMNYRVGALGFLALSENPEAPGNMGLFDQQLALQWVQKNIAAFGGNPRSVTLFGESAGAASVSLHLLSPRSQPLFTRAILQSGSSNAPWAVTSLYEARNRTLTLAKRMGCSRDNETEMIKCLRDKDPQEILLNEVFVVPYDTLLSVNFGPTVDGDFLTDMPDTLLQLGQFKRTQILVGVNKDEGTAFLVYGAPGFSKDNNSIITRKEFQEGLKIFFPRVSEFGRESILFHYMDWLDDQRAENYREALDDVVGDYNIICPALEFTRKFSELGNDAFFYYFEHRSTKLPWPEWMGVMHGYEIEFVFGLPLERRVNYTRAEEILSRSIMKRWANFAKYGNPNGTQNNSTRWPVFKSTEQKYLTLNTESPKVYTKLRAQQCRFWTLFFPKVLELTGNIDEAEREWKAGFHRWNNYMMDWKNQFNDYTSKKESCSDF
T3 sequence (P56817 46-501): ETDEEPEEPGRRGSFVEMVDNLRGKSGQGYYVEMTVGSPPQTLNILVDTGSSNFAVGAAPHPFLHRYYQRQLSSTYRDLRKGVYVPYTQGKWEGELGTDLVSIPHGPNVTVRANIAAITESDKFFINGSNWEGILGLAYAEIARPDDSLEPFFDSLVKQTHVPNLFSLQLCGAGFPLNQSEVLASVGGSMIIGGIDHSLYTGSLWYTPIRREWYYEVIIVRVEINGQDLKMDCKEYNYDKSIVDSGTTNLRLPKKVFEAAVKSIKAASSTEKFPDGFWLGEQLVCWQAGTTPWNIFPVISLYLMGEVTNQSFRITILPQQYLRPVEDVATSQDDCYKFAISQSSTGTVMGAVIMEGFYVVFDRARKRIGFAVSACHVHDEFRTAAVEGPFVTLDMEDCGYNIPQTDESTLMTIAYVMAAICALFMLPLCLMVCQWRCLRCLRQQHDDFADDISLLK
human recombinant GSK-3β, sequence (P49841 whole entry): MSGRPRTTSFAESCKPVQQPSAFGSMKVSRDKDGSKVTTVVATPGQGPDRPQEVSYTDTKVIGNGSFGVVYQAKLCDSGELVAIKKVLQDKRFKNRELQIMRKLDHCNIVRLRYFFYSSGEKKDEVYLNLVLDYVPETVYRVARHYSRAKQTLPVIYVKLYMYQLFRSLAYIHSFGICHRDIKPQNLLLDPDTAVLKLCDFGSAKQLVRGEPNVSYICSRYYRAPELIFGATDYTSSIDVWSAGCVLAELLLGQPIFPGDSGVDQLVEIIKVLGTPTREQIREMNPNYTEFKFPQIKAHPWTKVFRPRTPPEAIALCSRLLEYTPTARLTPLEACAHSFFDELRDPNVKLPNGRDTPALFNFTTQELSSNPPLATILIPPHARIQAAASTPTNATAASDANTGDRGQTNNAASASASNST

Take `COCc1c(Br)c(O)c(O)c(Br)c1Br` [Compound 2, 2,3,6-tribromo-4,5-dihydroxybenzyl methyl ether]: the half-maximal inhibitory concentration (IC50) in test [1] is 9.61 ± 0.35 µM; in test [2] it was 14.4 ± 0.27 µM; in test [3], 4.79 ± 0.82 µM; in test [4] it was 140 ± 15.1 µM. Besides, the Ki in test [5] came to 0.71 µM; in test [6], 0.51 µM; in test [7], 0.7 µM. Besides, the AChE inhibition type entry in test [5] is on record as “mixed”. In test [6], the BChE inhibition type result is listed as “competitive”. Besides, in test [7], the BACE1 inhibition type entry was “noncompetitive”. In addition, the inhibition at 20 µM in test [8] came out at 56.7%.

Turning to `COc1ccc2cc3[n+](cc2c1OC)CCc1cc2c(cc1-3)OCO2` [berberine, reference compound], inhibition in test [1] was half-maximal at 1.17 ± 0.09 µM (IC50).

Turning to `Oc1c(O)c(Br)c(COCc2c(Br)c(O)c(O)c(Br)c2Br)c(Br)c1Br` [Compound 3, bis-(2,3,6-tribromo-4,5-dihydroxybenzyl) ether], the half-maximal inhibitory concentration (IC50) came to 2.66 ± 0.24 µM in test [1], 4.03 ± 0.15 µM in test [2], 2.32 ± 0.1 µM in test [3] and 56.5 ± 2.48 µM in test [4]. Moreover, the results for the Ki in test [5], in test [6] and in test [7] were 0.64 µM, 0.37 µM and 1.24 µM, respectively. The AChE inhibition type entry in test [5] is given as “mixed”. The BChE inhibition type result in test [6] is given as “competitive”. Also, the BACE1 inhibition type entry in test [7] is reported as “competitive”. Also, the inhibition at 20 µM in test [8] worked out at 58.5%.

Consider `O=c1cc(-c2ccc(O)c(O)c2)oc2cc(O)cc(O)c12` [luteolin, reference compound], for which the IC50 in test [4] came out at 5.42 ± 0.19 µM.

In the case of `OCc1c(Br)c(O)c(O)c(Br)c1Br` [Compound 1, 2,3,6-tribromo-4,5-dihydroxybenzyl alcohol], the 50% inhibitory concentration (IC50) is 7.31 ± 0.25 µM in test [1], 8.95 ± 2.18 µM in test [2], 5.16 ± 0.6 µM in test [3] and 229 ± 12.1 µM in test [4]. In addition, the inhibitory constant (Ki) in test [5] was 0.58 µM; in test [6], 1.15 µM; in test [7], 3.1 µM. In addition, the AChE inhibition type entry in test [5] was “mixed”. The BChE inhibition type entry in test [6] is recorded as “competitive”. In addition, in test [7], the BACE1 inhibition type entry is on record as “noncompetitive”. Besides, the inhibition at 20 µM in test [8] turned out to be 66.8%.

For the compound `COc1cc(/C=C/C(=O)CC(=O)/C=C/c2ccc(O)c(OC)c2)ccc1O` [curcumin, reference compound], the inhibition at 10 µM in test [8] was 52.4%.
